Assays:
Format in all cases: functional
Haemonchus contortus [1] = assay: Anthelmintic efficacy against adult Haemonchus contortus (H.c) in sheep at dose of 0.025 mg/kg administered orally; details: route oral
How it was run: (§1)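 Lambs were experimentally infected with mixed gastrointestinal nematodes: Haemonchus contortus, Ostertagia circumcincta, Trichostrongylus axei, T. colubriformis, Cooperia oncophora and Oesophagostomum columbianum. Dosing was oral, in mg/kg, with 3 sheep per dose group. An untreated infected group of 6 sheep served as reference, with worm burdens given as the geometric mean per lamb. Immature (EL4) and adult worms were scored separately.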

Cooperia oncophora [2] = assay: Anthelmintic efficacy against adult Cooperia oncopphora (C.o) in sheep at dose of 0.025 mg/kg administered orally; 0-19%
How it was run: (§2)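 Lambs experimentally infected with mixed gastrointestinal nematodes (H. contortus, O. circumcincta, T. axei, T. colubriformis, C. oncophora, Oe. columbianum) were dosed orally, 1–3 sheep per dose. An untreated infected group of 6 was included, with worm burdens given as the geometric mean number of worms per lamb. Efficacy was scored against adult and, where listed, EL4 stages.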

Trichostrongylus axei [3] = assay: Anthelmintic efficacy against Trichostrongylus axei (T.a) in sheep at dose of 0.1 mg/kg administered orally; details: route oral; how it was run: as §2
Haemonchus contortus [4] = assay: Anthelmintic efficacy against adult Haemonchus contortus (H.c) in sheep at dose of 0.1 mg/kg administered orally; details: route oral; how it was run: as §2
[5] = test system: Teladorsagia circumcincta; assay: Anthelmintic efficacy against adult Ostertagia circumcincta (O. c) in sheep at dose of 0.025 mg/kg administered orally; details: route oral; how it was run: as §2
Cooperia oncophora [6] = assay: Anthelmintic efficacy against immature (EL4) Cooperia oncopphora (C.o) in sheep at dose of 0.1 mg/kg administered orally; details: route oral; how it was run: as §1
[7] = test system: Teladorsagia circumcincta; assay: Anthelmintic efficacy against immature (EL4) Ostertagia circumcincta (O. c) in sheep at dose of 0.05 mg/kg administered orally; 0-19%
Cooperia oncophora [8] = assay: Anthelmintic efficacy against immature (EL4) Cooperia oncopphora (C.o) in sheep at dose of 0.025 mg/kg administered orally; details: route oral
[9] = test system: Oesophagostomum columbianum; assay: Anthelmintic efficacy against Oseophagostomum columbianum (Oe. c) in sheep at dose of 0.05 mg/kg administered orally; details: route oral; how it was run: as §1
[10] = test system: Trichostrongylus colubriformis; assay: Minimal dose necessary to eliminate > 83% of Trichostrongylus colubriformis infection in gerbils
[11] = test system: Trichostrongylus colubriformis; assay: Anthelmintic efficacy against Trichostrongylus colubriformis in sheep at dose of 0.1 mg/kg administered orally; details: route oral; how it was run: as §2
[12] = test system: Teladorsagia circumcincta; assay: Anthelmintic efficacy against adult Ostertagia circumcincta (O. c) in sheep at dose of 0.1 mg/kg administered orally; details: route oral; how it was run: as §2
Cooperia oncophora [13] = assay: Anthelmintic efficacy against adult Cooperia oncopphora (C.o) in sheep at dose of 0.05 mg/kg administered orally; 0-19%; how it was run: as §2
[14] = test system: Oesophagostomum columbianum; assay: Anthelmintic efficacy against Oseophagostomum columbianum (Oe. c) in sheep at dose of 0.1 mg/kg administered orally; details: route oral; how it was run: as §2
Cooperia oncophora [15] = assay: Anthelmintic efficacy against immature (EL4) Cooperia oncopphora (C.o) in sheep at dose of 0.05 mg/kg administered orally; 60-89%
Haemonchus contortus [16] = assay: Anthelmintic efficacy against adult Haemonchus contortus (H.c) in sheep at dose of 0.05 mg/kg administered orally; details: route oral; how it was run: as §1
[17] = test system: Teladorsagia circumcincta; assay: Anthelmintic efficacy against immature (EL4) Ostertagia circumcincta (O. c) in sheep at dose of 0.1 mg/kg administered orally; 60-89%
Cooperia oncophora [18] = assay: Anthelmintic efficacy against adult Cooperia oncopphora (C.o) in sheep at dose of 0.1 mg/kg administered orally; 60-89%; how it was run: as §2
Trichostrongylus axei [19] = assay: Anthelmintic efficacy against Trichostrongylus axei (T.a) in sheep at dose of 0.025 mg/kg administered orally; 20-59%; how it was run: as §2
[20] = test system: Teladorsagia circumcincta; assay: Anthelmintic efficacy against immature (EL4) Ostertagia circumcincta (O. c) in sheep at dose of 0.025 mg/kg administered orally; details: route oral
[21] = test system: Oesophagostomum columbianum; assay: Anthelmintic efficacy against Oseophagostomum columbianum (Oe. c) in sheep at dose of 0.025 mg/kg administered orally; details: route oral; how it was run: as §1
[22] = test system: Trichostrongylus colubriformis; assay: Anthelmintic efficacy against Trichostrongylus colubriformis (T.c) in sheep at dose of 0.025 mg/kg administered orally; details: route oral; how it was run: as §2
[23] = test system: Trichostrongylus colubriformis; assay: Anthelmintic efficacy against Trichostrongylus colubriformis (T.c) in sheep at dose of 0.05 mg/kg administered orally; details: route oral; how it was run: as §1
Trichostrongylus axei [24] = assay: Anthelmintic efficacy against Trichostrongylus axei (T.a) in sheep at dose of 0.05 mg/kg administered orally; details: route oral; how it was run: as §1
[25] = test system: Teladorsagia circumcincta; assay: Anthelmintic efficacy against adult Ostertagia circumcincta (O. c) in sheep at dose of 0.05 mg/kg administered orally; details: route oral; how it was run: as §1

## CC[C@H](C)[C@H]1O[C@]2(C=C[C@@H]1C)C[C@@H]1C[C@@H](C/C=C(\C)[C@@H](O[C@H]3C[C@@H](OC)[C@@H](O[C@H]4C[C@@H](OC)[C@@H](OC(C)=O)[C@H](C)O4)[C@H](C)O3)[C@@H](C)/C=C/C=C3\CO[C@@H]4[C@H](O)C(C)=C[C@@H](C(=O)O1)[C@]34O)O2
Haemonchus contortus [1]
  Efficacy: >90%
Cooperia oncophora [2]
  Efficacy: 0%
Trichostrongylus axei [3]
  Efficacy: >90%
Haemonchus contortus [4]
  Efficacy: >90%
[5]
  Efficacy: >90%
Cooperia oncophora [6]
  Efficacy: >90%
[7]
  Efficacy: 0%
Cooperia oncophora [8]
  Efficacy: 89%
[9]
  Efficacy: >90%
[10]
  Dose: 0.031 mg/kg
[11]
  Efficacy: >90%
[12]
  Efficacy: >90%
Cooperia oncophora [13]
  Efficacy: 0%
[14]
  Efficacy: >90%
Cooperia oncophora [15]
  Efficacy: 60%
Haemonchus contortus [16]
  Efficacy: >90%
[17]
  Efficacy: 60%
Cooperia oncophora [18]
  Efficacy: 60%
Trichostrongylus axei [19]
  Efficacy: 20%
[20]
  Efficacy: 19%
[21]
  Efficacy: >90%
[22]
  Efficacy: >90%
[23]
  Efficacy: >90%
Trichostrongylus axei [24]
  Efficacy: >90%
[25]
  Efficacy: >90%

## CC[C@H](C)[C@H]1O[C@]2(C=C[C@@H]1C)C[C@@H]1C[C@@H](C/C=C(\C)[C@@H](O[C@H]3C[C@@H](OC)[C@@H](O[C@H]4C[C@@H](OC)[C@@H](O[Si](C)(C)C(C)(C)C)[C@H](C)O4)[C@H](C)O3)[C@@H](C)/C=C/C=C3\CO[C@@H]4[C@H](O[Si](C)(C)C(C)(C)C)C(C)=C[C@@H](C(=O)O1)[C@]34O)O2
[10]
  Dose: >2.5 mg/kg

## CCCCCCCC(=O)O[C@H]1[C@H](C)O[C@@H](O[C@H]2[C@H](C)O[C@@H](O[C@@H]3/C(C)=C/C[C@@H]4C[C@@H](C[C@]5(C=C[C@H](C)[C@@H]([C@@H](C)CC)O5)O4)OC(=O)[C@@H]4C=C(C)[C@@H](O)[C@H]5OC/C(=C\C=C\[C@@H]3C)[C@]54O)C[C@H]2OC)C[C@H]1OC
[10]
  Dose: 0.125 mg/kg

## CC[C@H](C)[C@H]1O[C@]2(C=C[C@@H]1C)C[C@@H]1C[C@@H](C/C=C(\C)[C@@H](O[C@H]3C[C@@H](OC)[C@@H](O[C@H]4C[C@@H](OC)[C@@H](OC(=O)CNC(C)=O)[C@H](C)O4)[C@H](C)O3)[C@@H](C)/C=C/C=C3\CO[C@@H]4[C@H](O)C(C)=C[C@@H](C(=O)O1)[C@]34O)O2
[10]
  Dose: 0.025 mg/kg

## CC[C@H](C)[C@H]1O[C@]2(C=C[C@@H]1C)C[C@@H]1C[C@@H](C/C=C(\C)[C@@H](O[C@H]3C[C@@H](OC)[C@@H](O[C@H]4C[C@@H](OC)[C@@H](OC(=O)N(C)C)[C@H](C)O4)[C@H](C)O3)[C@@H](C)/C=C/C=C3\CO[C@@H]4[C@H](O)C(C)=C[C@@H](C(=O)O1)[C@]34O)O2
[10]
  Dose: 0.06 mg/kg

## CC[C@H](C)[C@H]1O[C@]2(C=C[C@@H]1C)C[C@@H]1C[C@@H](C/C=C(\C)[C@@H](O[C@H]3C[C@@H](OC)[C@@H](O[C@H]4C[C@@H](OC)[C@@H](OC(N)=O)[C@H](C)O4)[C@H](C)O3)[C@@H](C)/C=C/C=C3\CO[C@@H]4[C@H](O)C(C)=C[C@@H](C(=O)O1)[C@]34O)O2
[10]
  Dose: 0.025 mg/kg

## CC[C@H](C)[C@H]1O[C@]2(C=C[C@@H]1C)C[C@@H]1C[C@@H](C/C=C(\C)[C@@H](O[C@H]3C[C@@H](OC)[C@@H](O[C@H]4C[C@@H](OC)[C@@H](OC(=O)C(C)(C)C)[C@H](C)O4)[C@H](C)O3)[C@@H](C)/C=C/C=C3\CO[C@@H]4[C@H](O)C(C)=C[C@@H](C(=O)O1)[C@]34O)O2
[10]
  Dose: 0.5 mg/kg
